Rows were chosen to be rich in hits. Some 0.81% of all compounds tested hit in one or more screens of this group.
Calpain2 inh: calpain II (pig) inhibition; purified calpain II, fluorogenic peptide substrate, 30 min; inhibition, % at 16 µM; actives 0.37% (n = 220,000);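 active means inhibition above about 50%, limit read from the data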
PKD1 inh: inhibitors of human PKD1 kinase; Q15139; PKD1 kinase fluorescence polarization assay; inhibition, % (test concentration not listed); actives 0.056% (n = 200,000); AID 797; in the data active means inhibition above about 50%
Pf gametocyte: P. falciparum stage V gametocyte viability inhibition | P. falciparum stage V gametocytes, ATP luminescence, 24 h | inhibition, % at 10.9 µM | actives 0.065% (n = 150,000) | AID 743093;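 active means inhibition above the mean plus 3 SD of compounds within the control limits, set per campaign, cut at about 38% in these data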;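 further: 0% = DMSO wells and 100% = medium only without gametocytes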
DTT redox prof: compounds producing H2O2 with reducing agent – biochemical, NIH compound library profiling, artefact control for MLSCN library redox annotation, primary screen; AID 878; actives 0.03% (n = 200,000); activation, % at 10 µM; DTT-dependent redox cycling H2O2, phenol red/HRP absorbance; 100% = 100 µM peroxide control, 0% = buffer;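 active means activation of at least 50% relative to the plate's high and low controls in the primary single-dose screen; inactive means activation below 50%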;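 further: compound incubated with DTT at 0.8 mM final as the reducing agent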
HMGR II inh: blocks class II HMG-CoA reductase of Enterococcus faecalis | purified E. faecalis HMGR, NADPH absorbance 340 nm kinetic | inhibition, % at 10 µM | actives 0.41% (n = 190,000);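 active means inhibition above a set limit, the median over all tested compounds plus 3 SD, cut at about 9.5% in these data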;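 further: enzyme runs in reverse so mevalonate oxidation gives rising NADPH absorbance; 0% = complete reaction with DMSO and 100% = background rate lacking mevalonate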
Rad51 HR inh: Rad51 (human) homologous recombination inhibition | hRad51 DNA strand exchange, fluorescence dequenching | inhibition, % at 10 µM | Q06609 | actives 0.085% (n = 200,000);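 active means inhibition above 40% at the single screening dose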;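 further: 0% = DMSO control wells and 100% = blanks with heterologous ssDNA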
Target sequence (Q06609 whole entry, looked up): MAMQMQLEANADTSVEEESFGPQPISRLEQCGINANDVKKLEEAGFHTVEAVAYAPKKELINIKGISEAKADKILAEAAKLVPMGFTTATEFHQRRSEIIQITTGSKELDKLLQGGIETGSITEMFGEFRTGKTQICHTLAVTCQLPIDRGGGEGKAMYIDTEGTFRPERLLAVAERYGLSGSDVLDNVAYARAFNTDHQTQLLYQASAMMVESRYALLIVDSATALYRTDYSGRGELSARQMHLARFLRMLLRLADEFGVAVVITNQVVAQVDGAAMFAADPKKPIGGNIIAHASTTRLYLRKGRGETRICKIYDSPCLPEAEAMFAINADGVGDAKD
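Read-out basis: percent inhibition relative to plate controls and blanks / Assay system: human Rad51 nucleoprotein filaments preassembled on unlabelled ssDNA / Timing: filaments 15 min 37 °C, then compound 30 min / Control set: per-plate controls and blanks / Technique: fluorescence dequenching at 485/520 nm / Compound: 10 µM final, single point / Also added: Fluorescein- and BHQ1-tagged 47-mer duplex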
Starred values were filed as active, the others as inactive; x = no result shown.

SMILES | Calpain2 inh | PKD1 inh | Pf gametocyte | DTT redox prof | HMGR II inh | Rad51 HR inh
COc1ccc(CCN(C)C(=O)c2ccc(S(=O)(=O)NCc3ccco3)cc2)cc1OC | -1.4 | 5.3 | 26.2 | -0.2 | -1.6 | 7.9
Cc1oc2c(c1C(=O)Nc1cccc3ccccc13)CCCC2 | 58.3* | -2.9 | 10.5 | -0.1 | -1.5 | -0.7
O=C(NNC(=O)c1cccnc1SCc1cccc([N+](=O)[O-])c1)c1ccccn1 | -53.1 | -6.5 | -8.9 | 0.0 | -0.9 | x
CC1Cc2ccccc2N1C(=S)NC(=O)c1ccco1 (stereo unspecified) | 52.2* | -6.0 | 5.2 | 0.3 | 2.2 | -4.8
CC(=O)Nc1ccc(NC(=O)Cc2ccc(S(=O)(=O)N3CCCCC3)s2)cc1 | 77.4* | -3.2 | 0.8 | -0.7 | -6.9 | 12.5
COc1ccc(C(=O)Nc2ccc(C(F)(F)F)n(C)c2=O)cc1 | -15.4 | 1.1 | x | 0.5 | 11.4* | -5.5
COC(=O)c1ccc2nc(NC(=O)C(C)(C)C)sc2c1 | 90.5* | -10.0 | x | -1.5 | 2.2 | -3.6
CCCCC[C@H](O)/C=C/[C@@H]1[C@@H](C/C=C\CCCC(=O)O)[C@@H](O)C[C@H]1O | 26.5 | 5.7 | x | -0.8 | -1.0 | -9.4
O=C(c1cc([N+](=O)[O-])ccc1N1CCOCC1)N1CCCCC1 | 81.9* | 10.5 | 0.9 | -0.4 | 0.7 | 34.8
CC(C)(C)NC(=O)NC(=O)COC(=O)CCC1CCCC1 | 8.2 | x | -25.1 | x | x | 46.3*
O=c1n(-c2ccccc2)c(=O)n2n1CCCC2 | -40.5 | -0.9 | x | -3.0 | 1.4 | 3.9
CCN(Cc1cc(=O)n2ccsc2n1)Cc1nc2ccccc2c(=O)[nH]1 | -0.6 | -6.9 | x | 0.4 | 11.3* | -1.6
CN(C1CCS(=O)(=O)C1)S(=O)(=O)c1ccccc1 (stereo unspecified) | -19.6 | 1.2 | 38.5* | -0.4 | 6.3 | 8.7
O=S1(=O)CC=C(CSC(=S)NC2CCS(=O)(=O)C2)C1 (stereo unspecified) | 3.8 | 5.5 | x | 0.5 | 14.9* | x
CN(Cc1cccs1)C(=O)c1ccc(S(=O)(=O)NCc2ccco2)cc1 | -6.7 | x | -6.5 | x | x | 44.1*
CC1CCCCN1c1ncnc(N)c1[N+](=O)[O-] (stereo unspecified) | 3.7 | -1.6 | -1.2 | -0.1 | 4.9 | 6.3
COc1ccc(NC(=O)CSc2nnc(-c3ccncc3)n2C)cc1 | -22.9 | -2.1 | -22.5 | -1.0 | 1.6 | 2.7
O=C(CCn1c(=O)oc2ccccc21)NCc1cccs1 | -13.3 | 0.4 | x | -0.6 | 12.8* | -3.6
CCCNC(=O)C1(CC2CC(c3ccccc3)=NO2)CCN(C(=O)C2CCCC2)CC1 (stereo unspecified) | x | x | 0.2 | x | x | x
CC1CCN(S(=O)(=O)c2ccc(NC(=O)CSc3nnnn3C)cc2)CC1 | 59.1* | -5.5 | -19.0 | 2.7 | -4.0 | 1.5
CC1Cc2ccccc2N1c1ncnc(N)c1[N+](=O)[O-] (stereo unspecified) | 37.9 | 67.6* | -17.8 | -0.2 | -1.7 | 8.5
CCC(=O)Nc1ccc(Cl)c(NC(=S)NC(=O)c2ccco2)c1 | 6.5 | 8.0 | 24.0 | -0.2 | -3.0 | x
C=CCn1c(CCCNC(=O)c2ccccc2OC)nc2ccccc21 | 81.3* | -1.6 | x | -0.1 | -9.9 | 7.2
Cc1ccc(NS(=O)(=O)c2cc(C(=O)NCCSC3CCCCC3)ccc2C)cc1 | 56.5* | -10.5 | x | -0.6 | 4.4 | -4.2
O=C(O)CCn1c(SCCc2ccccc2)nc2ccccc21 | x | x | -12.6 | x | x | x
SMILES | Calpain2 inh | PKD1 inh | Pf gametocyte | DTT redox prof | HMGR II inh | Rad51 HR inh
COc1ccc(NC(=O)CN(c2ccc(OC)c(Cl)c2)S(=O)(=O)c2ccccc2)c(OC)c1 | x | x | -21.1 | x | x | x
CNC(=S)NCc1ccc2[nH]c3c(c2c1)CCCC3 | -16.2 | 5.8 | -17.6 | 0.2 | -2.0 | 26.5
COc1ccc(S(=O)(=O)Nc2cccc(/C=C/C(=O)O)c2)cc1 | 8.0 | -2.2 | -24.4 | 0.1 | -6.0 | 7.6
Cc1ccc(NC(=O)CN2C(=O)NC(C)(CCc3ccccc3)C2=O)cc1 (stereo unspecified) | -2.9 | -9.7 | x | 0.4 | 3.5 | -5.6
NC(=O)CC(NC(=O)Cc1ccc(Br)cc1)c1ccc(N2CCC(N3CCCCC3)CC2)c([N+](=O)[O-])c1 (stereo unspecified) | x | x | -16.9 | x | x | x
COCCNC(=O)CN(C(=O)c1ccc(N2CCCC2)nc1)c1ccc(Cl)cc1 | x | x | 17.6 | x | x | x
NS(=O)(=O)c1ccc(NNC(=O)c2sccc2Cl)cc1 | -2.4 | x | 10.8 | x | x | -2.8
